# Screening data (PubChem BioAssay)
# An excerpt weighted towards active compounds, which were near 2.8% of everything screened.
# NPY2 pot ag: human NPY-Y2 potentiation or agonism, primary screen | AID 1359 | activation, % at 3.6 µM | cells expressing NPY-Y2, potentiator/agonist read-out | P49146 | 220,000 compounds, 0.45% hits; in the data active = activation above about 27%;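 also: cells stimulated with NPY near EC25 plus isoproterenol at EC100; 0% = vehicle plus submaximal agonist and 100% = vehicle plus saturating agonist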
# NPY-Y1 antag: blocks the human neuropeptide Y Y1 receptor. P25929. HEK293-CNG Y1 cells, membrane potential fluorescence; NPY at EC95, then isoproterenol. inhibition, % at 3.6 µM. 200,000 compounds, 1% hits;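 active = inhibition above the campaign mean inhibition of all tested compounds plus 3 SD, cut at about 20% in these data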;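 also: 0% = DMSO wells given NPY plus isoproterenol and 100% = isoproterenol alone without NPY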
# Target sequence (P25929 whole entry, looked up): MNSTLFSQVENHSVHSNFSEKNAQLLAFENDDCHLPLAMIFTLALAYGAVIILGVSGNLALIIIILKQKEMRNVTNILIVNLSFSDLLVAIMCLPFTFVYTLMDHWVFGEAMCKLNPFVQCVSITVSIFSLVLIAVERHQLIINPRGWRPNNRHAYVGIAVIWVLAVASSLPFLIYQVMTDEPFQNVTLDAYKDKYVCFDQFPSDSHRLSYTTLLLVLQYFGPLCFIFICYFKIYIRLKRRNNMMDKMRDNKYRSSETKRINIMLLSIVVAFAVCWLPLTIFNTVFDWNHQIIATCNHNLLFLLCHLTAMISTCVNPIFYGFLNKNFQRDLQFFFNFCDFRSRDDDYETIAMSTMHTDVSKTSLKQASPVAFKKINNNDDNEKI
#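 System: HEK293 cells with Y1 receptor plus CNG channel / Probe or stimulus: NPY 25 nM then isoproterenol 1 µM plus Ro 20-1724 25 µM / Compound: one concentration, 3.6 µM, in 0.4% DMSO / Schedule: compound incubation 1 h at room temperature, readout 45 min post-stimulation / Measured by: membrane potential fluorescence / Read-out: % inhibition of NPY effect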
# EP2 modulator: modulates human prostaglandin E2 receptor EP2 signaling | P43116 | EP2-expressing cells, cAMP HTRF FRET, PGE2 co-stimulation | induction, % at 25 µM | 260,000 compounds, 0.83% hits;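 active = compounds whose cAMP rise, as percent of the full-agonist control response, exceeds 60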;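 also: rat C6 glioma line stably carrying human EP2 under a CMV promoter; the protocol text gives 20 µM as final concentration; 100% = response of wells given 1 µM PGE2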
# NPY-Y1 PAM-ag: human NPY-Y1 potentiation or agonism, primary screen. P25929. NPY-Y1 expressing cells, potentiator/agonist activation. activation, % at 3.6 µM. 220,000 compounds, 0.37% hits. AID 1304; in the data active = activation above about 33%, passing the limit was not always enough;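 also: cells stimulated with NPY at EC10 then isoproterenol at EC100; 0% = low agonist plus stimulus and 100% = saturating agonist plus stimulus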
# PGE2 EP2 inh: blocks the human prostaglandin E2 receptor EP2 | P43116 | C6 glioma cells expressing human EP2, cAMP TR-FRET; cells stimulated with saturating PGE2 | inhibition, % at 25 µM | 260,000 compounds, 0.52% hits;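 active = percent inhibition above 40 after rounding to a whole number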;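 also: rat C6 glioma host cells with rolipram phosphodiesterase inhibitor present; the protocol text gives 20 µM as final concentration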
# NPY-Y2 antag: antagonists of human neuropeptide Y receptor Y2; P49146; NPY-Y2 expressing cells, antagonist mode; inhibition, % at 2.7 µM; 140,000 compounds, 0.99% hits; in the data active = inhibition above about 17%;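 also: 0% = vehicle with agonist challenge and 100% = reference antagonist with challenge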
# * marks the source's active call; other numbers are inactive results; . = no result shown; ! = not active in a repeat.
SMILES,NPY2 pot ag,NPY-Y1 antag,EP2 modulator,NPY-Y1 PAM-ag,PGE2 EP2 inh,NPY-Y2 antag
CCn1c(=N)c(C(=O)N2CCOCC2)cc2c(=O)n3cccc(C)c3nc21,.,.,-17,.,8,.
COc1ccc(-c2nc(C#N)c(NCc3ccc(C)cc3)o2)cc1OC,-7,14,-38,-39,21,27*
O=C1c2ccccc2-n2c1nc1ccccc1c2=O,3,1,-25,-5,54*,.
COc1ccc2[nH]c3c(NCCC4=CCCCC4)ncnc3c2c1,8,4,-71,3,75*,.
COc1ccc(N/C=C(\C#N)c2nc3ccccc3n2C)c(OC)c1,-1,-5,63*,17,6,0
CC1CCCCN1CCNC(=O)C1CCN(S(=O)(=O)N2CCCCC2)CC1 (configuration not stated),7,4,17,2,120*,2
c1cc2c(cnc3cscc32)s1,9,-5,-48,8,42*,4
COc1ccc2c(-c3ccccc3)cc(SC(C)C(N)=O)nc2c1 (configuration not stated),1,-2,62*,5,12,.
CCOC(=O)CC(=O)CSc1nc2c(C)c(C)ccc2cc1C,-15,3,66*!,4,8,4
Oc1cccc(NC(=S)Nc2cccnc2)c1,60*,6,5,62*,4,1
CCC(NC(C)C)C(O)c1ccc(O)c2[nH]c(=O)ccc12 (configuration not stated),69*,-4,78*,76*,12,3
COc1ccc(NC(=S)NCCc2ccc(Cl)cc2)c(OC)c1,5,-2,-40,28,58*,3
COc1ccc(/C=C/CN2CCN(CCc3ccccc3)C(CCO)C2)cc1 (configuration not stated),-26,6,-3,-23,6,.
CC(C)[C@H](Cn1nnc2ccccc21)NC(=O)c1ccc(Cn2cccn2)o1,.,.,-12,.,.,.
CC1=C(C#N)CCC(=O)N1Cc1c(F)cccc1Cl,0,-5,23,2,5,.
COc1ccc(Nc2nc3ccccc3nc2-n2nc(C)cc2C)cc1,5,19,65*,-18,9,2
CC(C)=CCc1c(O)cc(O)c2c(=O)c3c(CC=C(C)C)c(O)ccc3oc12,.,.,.,.,42*,.
O=C(CSc1nc(O)c(C2CCCCC2)c(=O)[nH]1)N1CCCCCC1,.,.,-16,.,7,.
Cc1ccc(C)c(N2CCN(C(c3cc4cccc(C)c4[nH]c3=O)c3nnnn3C(C)(C)C)CC2)c1 (configuration not stated),.,.,-24,.,10,.
CC(C)c1nc2ccccc2c2nnc(SCC(N)=O)n12,.,.,21,.,9,.
CC(=O)c1cc(CC(=O)N2CCc3c([nH]c4ccccc34)C2c2ccccn2)cs1 (configuration not stated),2,22*,-70,5,14,.
Cc1ccc(-c2nnn(C3CCN(C(=O)c4cscn4)CC3)n2)cc1,.,.,-45,.,.,.
COC(=O)CN1C(c2ccccc2)=Nc2ccc(Cl)cc2C1c1ccccc1 (configuration not stated),-4,27*,40,-6,10,22*
O=C(c1ccc2c(c1)OCO2)N(Cc1ccco1)C1(C(=O)NC2CCCCC2)CCCCC1,-7,51*,46,-44,6,28*
O=C1C(c2c(O)[nH]c3ccccc23)=Nc2ccccc21,3,-8,.,31,24,.
SMILES,NPY2 pot ag,NPY-Y1 antag,EP2 modulator,NPY-Y1 PAM-ag,PGE2 EP2 inh,NPY-Y2 antag
O=C1c2ccccc2C(=O)c2c1c(C(=O)Nc1ccc(Cl)cc1)c1ccccn21,.,.,-19,.,8,.
c1ccc(-c2noc(COc3ccc4c(c3)OCO4)n2)cc1,-2,0,-6,-6,6,10
Cn1c(COc2ccccc2)nnc1SCC(=O)N(C1CCCCC1)C1CCCCC1,.,.,74*,.,3,.
CCN(CC1COc2ccccc2O1)C(=S)Nc1ccccc1 (configuration not stated),-4,-2,-40,46*,5,6
Cc1nn(Cc2ccccc2Cl)c(C)c1C(=O)NCc1ccco1,3,1,6,-3,12,0
COc1cccc2c1C(=O)C=C(C)C2=O,34*,5,-64,51*,21,0
COc1ccc(CCNS(=O)(=O)c2ccc(C(=O)Nc3nccs3)cc2)cc1OC,.,.,-48,.,10,.
CC(C)c1nnc(SCC(=O)N2c3ccccc3CC2C)n1C (configuration not stated),.,.,-8,.,9,.
CCN(CC)CCNC(=O)c1[nH]c2ccc(OCc3ccccc3)cc2c1C,16,1,-96,1,9,.
CN(C1=C(NC(=O)c2ccc(Cl)cc2)C(=O)c2ccccc2C1=O)c1ccccc1,72*,-20,18,56*,34,-10
CC(=O)c1ccc(NC(=O)c2ccccc2Sc2ncnc3sc(C)c(C)c23)cc1,-13,6,10,-13,10,2
Cc1cc(Cc2cc(Cc3cc(C)cc(C(C)(C)C)c3O)c(C)cc2C)c(O)c(C(C)(C)C)c1,.,.,19,.,52*,.
Cc1nc2c3cc(F)ccc3n(Cc3ccc(F)cc3)c2s1,-10,27*,44,-35,8,18*
CN(C)C(=O)c1c(N)no[n+]1[O-],.,.,13,.,11,.
C/C(=N\Nc1ccc(F)cc1F)c1ccccc1O,9,2,-44,13,14,.
O=C1NN(c2ccccc2)C(=O)/C1=C\c1cccc(OC(=O)c2cccs2)c1,1,4,-42,12,40*,0
CCc1cc2cccc(C)c2nc1SCC(=O)Nc1cc(OC)ccc1OC,.,.,63*,.,14,.
O=C(/C=C/c1ccccc1)N(Cc1nc2ccccc2c(=O)[nH]1)Cc1cccs1,.,.,63*,.,10,.
O=C(COc1ccc2ccccc2c1)NNC(=O)Cc1ccccc1,-9,6,-28,-18,63*,3
COc1ccc(-n2c(COc3ccc(C)cc3)nnc2SCc2ccc(C#N)cc2)cc1,-16,3,25,-17,1,3
CCc1ccccc1NC(=O)CSc1nc2ccc(OC)cc2cc1C,.,.,70*,.,22,.
CSC(SC)=C(C#N)C(=O)c1ccccc1,-8,.,-38,12,48*,.
CC(=O)[C@@]1(N=Nc2ccc(S(N)(=O)=O)cc2)CCOC1=O,.,.,-31,.,116*,.
